HKDC1 inhibitor: HKDC1 hexokinase inhibitors, primary screen, biochemical, fluorescence, uHTS. 0.16% of 340,000 active. inhibition, % at 20 µM. recombinant HKDC1, G6PDH/diaphorase resazurin coupled fluorescence. Q2TB90. AID 493160, 2011;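 active = inhibition above about 35% when tested at 20 µM, limit read from the data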;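 also: plate controls were DMSO wells with enzyme for no effect and DMSO wells lacking enzyme for full effect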
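Test system: recombinant HKDC1 (HK5) hexokinase enzyme, produced in-house / Doses: 20 µM test compound, 1% DMSO / Timing: 90 min, room temperature / Detection: G6PDH/diaphorase-coupled fluorescence, 1 mM NADP, 100 µM resazurin, 525/613 nm / Control set: DMSO wells with and without enzyme mix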
EP2 antag: human EP2 receptor antagonists, primary screen, TR-FRET cAMP, C6 glioma cells; Prostaglandin E2 receptor EP2 subtype (Homo sapiens), P43116; C6 glioma cells expressing human EP2; cells stimulated with saturating PGE2; 0.52% of 260,000 active; inhibition, % at 25 µM;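 active = percent inhibition above 40 after rounding to a whole number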;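 also: rat C6 glioma host cells with rolipram phosphodiesterase inhibitor present; the protocol text gives 20 µM as final concentration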
Tb hexokinase: Trypanosoma brucei hexokinase 1 inhibitors, primary screen, biochemical, G6PDH-coupled NADH absorbance, MLSCN library; AID 1430, 2008; inhibition, % at 10 µM; 0.11% of 220,000 active; hexokinase 1 [Trypanosoma brucei]; recombinant TbHK1, G6PDH-coupled NADH A340;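 active = inhibition of 50% or more in the single-dose primary screen; inactive = inhibition below 50%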
EP2 modulator: EP2 receptor modulators, cAMP readout, primary screen, cell-based, HTRF cAMP, PGE2 stimulation; Prostaglandin E2 receptor EP2 subtype (Homo sapiens), P43116; induction, % at 25 µM; 0.83% of 260,000 active; EP2-expressing cells, cAMP HTRF FRET, PGE2 co-stimulation;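 active = compounds whose cAMP rise, as percent of the full-agonist control response, exceeds 60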;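 also: rat C6 glioma line stably carrying human EP2 under a CMV promoter; the protocol text gives 20 µM as final concentration; 100% = response of wells given 1 µM PGE2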
PHOSPHO1 block: PubChem AID 1565 | Phosphoethanolamine/phosphocholine phosphatase (Homo sapiens), Q8TCT1 | recombinant PHOSPHO1, absorbance phosphatase assay | inhibition, % at 13.3 µM | 1.1% of 290,000 active; in the data active = inhibition above about 60%
Target sequence (Q8TCT1 whole entry, looked up): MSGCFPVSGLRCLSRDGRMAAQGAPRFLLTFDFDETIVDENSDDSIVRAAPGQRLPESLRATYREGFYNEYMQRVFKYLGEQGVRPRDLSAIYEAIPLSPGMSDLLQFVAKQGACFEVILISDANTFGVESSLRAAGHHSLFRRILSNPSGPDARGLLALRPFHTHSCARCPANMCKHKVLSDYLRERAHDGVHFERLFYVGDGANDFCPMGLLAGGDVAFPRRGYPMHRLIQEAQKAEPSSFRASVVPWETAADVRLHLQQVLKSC
PfGluPho inh: PfG6PD enzyme inhibitors, primary screen, biochemical, fluorescence intensity, uHTS; glucose-6-phosphate dehydrogenase-6-phosphogluconolactonase (Plasmodium falciparum 3D7); PfGluPho enzyme, NADPH resazurin-diaphorase fluorescence; inhibition, % at 20 µM; 0.78% of 350,000 active;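 active = inhibition reaching at least a set limit at 20 µM in the primary screen, cut at about 59% in these data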;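 also: 0% = DMSO wells with substrate and 100% = DMSO wells lacking glucose-6-phosphate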
An asterisk follows results filed as active; x = not tested or not shown; ! = a repeat was not active. Shown are actives, neighbours in structure and some others; about 2.5% of the full set was active somewhere.

SMILES | HKDC1 inhibitor | EP2 antag | Tb hexokinase | EP2 modulator | PHOSPHO1 block | PfGluPho inh
CCc1ccc(S(=O)(=O)/N=C2\C=C(NS(=O)(=O)c3ccccc3)C(=O)c3ccccc32)cc1 | 28 | x | x | x | 36 | 24
O=C(O)c1cc(-c2ccc(-c3ccccc3)cc2)nc2cc3ccccc3cc12 | x | 46* | x | -52 | x | x
CC(=O)c1c(C)[nH]c(C(=O)Nc2nc(-c3ccc(Cl)cc3)cs2)c1C | 0 | 41* | -7 | -52 | 11 | 8
Cc1nn(C)cc1C(=O)O | x | 12 | x | 16 | x | x
CC(C(=O)N1CCCC1)N1CCC(N2CCCCC2)CC1 (stereo not drawn) | x | 9 | x | 14 | x | x
COc1ccc(OC)c(-c2csc(N(CCc3ccccc3)C(=O)c3ccco3)n2)c1 | x | 10 | x | 35 | x | x
CCCCn1c(SCC(=O)N2CCN(c3ccccc3)CC2)nc2ccsc2c1=O | 9 | 6 | 7 | -6 | 78* | 0
Cc1ccc(-c2nnc(N(C(=O)C3CC3)C3CCCC3)s2)cc1 | x | 17 | x | -34 | x | x
CC(Oc1ccccc1)C(=O)Nc1cccc([N+](=O)[O-])c1 (stereo not drawn) | -8 | 3 | -2 | -2 | 60* | -12
CCOc1cccc(NC(=O)c2snc3c(=O)[nH]c(C)nc23)c1 | x | 13 | x | -15 | x | x
Cc1ccccc1C1c2[nH]c3ccccc3c2CCN1CCCn1cccn1 (stereo not drawn) | -2 | 9 | -9 | 64* | 15 | 11
O=C1c2ccccc2C(Nc2cccnc2)N1Cc1ccc2c(c1)OCO2 (stereo not drawn) | -3 | 15 | 9 | 14 | -28 | -4
Nc1nc(N)c(-c2cccc(C(F)(F)F)c2)c(Cc2cccc(C(F)(F)F)c2)n1 | 4 | 62* | x | -44 | x | 38
CCn1c(=O)c2c(nc(SCC(=O)Nc3cccc(Cl)c3C)n2C)n(C)c1=O | x | 5 | x | -27 | x | x
Cc1ccc(-c2csc(=S)[nH]2)cc1 | -4 | 4 | 0 | -4 | -24 | 24
O=C(NCc1ccc(F)cc1)c1ccc(CNc2c(N3CCOCC3)c(=O)c2=O)cc1 | -7 | 7 | -4 | 5 | 61* | 10
O=C(OCc1ccccc1Cl)c1cccnc1Cl | -6 | 9 | 0 | -6 | -1 | 1
COc1ccc(/C(O)=C2/C(=O)C(=O)NC2c2ccccc2)cc1OC (stereo not drawn) | x | 16 | x | 26 | x | x
O=C(O)C1=C/C(=C(/c2ccccc2)c2cc(C(=O)O)c(O)c3ccccc23)c2ccccc2C1=O | x | 40*! | x | 3 | x | x
N#Cc1ccc(-c2ccc(Cl)cc2)nc1SCC(=O)c1cccc(Cl)c1 | 0 | 10 | -13 | 44 | 76* | -9
O=C(N/N=C/c1cn(-c2cccs2)nc1-c1ccccc1)c1ccc(O)cc1 | -9 | 42* | -6 | -38 | 12 | -8
Nc1c(C(=O)O)sc2nc(-c3ccccc3)c3c(c12)CCCC3 | -7 | 9 | -8 | 22 | -1 | 6
O=C(NC(NC(=O)c1ccccc1)c1cccc([N+](=O)[O-])c1)c1ccccc1 | 1 | 10 | -3 | -17 | -27 | 2
CCN(CC)CCSc1nc2ccccc2cc1C | x | 19 | x | -29 | x | x
CCn1ncc(C(=O)N2CCC(c3[nH]ncc3-c3ccncc3)CC2)c1C | x | x | x | -4 | x | x
SMILES | HKDC1 inhibitor | EP2 antag | Tb hexokinase | EP2 modulator | PHOSPHO1 block | PfGluPho inh
CCc1nnc(NS(=O)(=O)c2ccc(NC(=S)NC(=O)/C=C/c3ccc(OC)cc3)cc2)s1 | 7 | 104* | -20 | -9 | -16 | -12
Cc1nnc(SCC(=O)n2c3c(c4ccccc42)CCCC3)s1 | 2 | 10 | 3 | 64* | -2 | 27
Cc1cccc(NC(=O)CSc2nc(COc3ccccc3)nc3ccccc23)c1C | -7 | 23 | -2 | 33 | 29 | -17
CSC1=N/C(=C\c2cccc(F)c2)C(=O)S1 | 1 | 13 | -13 | 12 | 67* | -15
O=c1c2ccccc2sn1-c1cc(S(=O)(=O)N2CCOCC2)ccc1N1CCOCC1 | 0 | 11 | 50* | -39 | -36 | 111*
COc1cc(SC)ccc1C(=O)Nc1ccccn1 | -1 | 2 | -2 | -12 | 13 | 33
CCC(=O)N(CC(=O)Nc1ccc(Cl)c(Cl)c1)Cc1ccco1 | x | 9 | x | -50 | x | x

High-throughput results as filed in PubChem BioAssay.
